Compounds with a hit are over-represented: about 1.8% of the library has one in this group of screens.
TCR CD3 inh: inhibitors of human TCR-CD3 interaction, primary screen, biochemical, fluorescence, TAMRA-labeled TCR probe; 360,000 compounds, 0.37% hits; inhibition, % at 9.4 µM; in the data active = inhibition above about 19%;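 also: recombinant mutant TCR 2C K166C tagged with TAMRA read by polarization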
ABHD4 inh: ABHD4 inhibitors, primary screen, biochemical, fluorescence polarization, mouse; purified mABHD4, FP-Rh probe fluorescence polarization; 370,000 compounds, 0.54% hits; inhibition, % at 8.92 µM; AID 720543, 2013;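 active = inhibition exceeding the mean over every tested compound plus 3 SD, cut at about 30% in these data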
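Assay system: mABHD4 protein; medium: HEPES pH 7.0, NaCl, Pluronic buffer; dosing: 8.92 µM, single dose; schedule: 45 min + 60 min at 25 °C; signal: FP readout, ex 525 nm / em 598 nm; read-out: normalized percent inhibition of probe labeling; repeats: single replicate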
Tn7 DDE FP: inhibitors of Tn7 peptide binding to fibrin DD(E), primary screen, biochemical, fluorescence polarization, human fibrin, Tn7 probe; 370,000 compounds, 0.13% hits; FP displacement of FITC-Tn7 peptide from fibrin DD(E); 0% = median of compound wells per plate; Fibrinogen beta chain (Homo sapiens), P02675; inhibition, % at 8.3 µM; AID 720508, 2013;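 active = inhibition above the mean of compounds falling within the control limits plus 3 SD of them, cut at about 14% in these data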
Target sequence (P02675 whole entry, looked up): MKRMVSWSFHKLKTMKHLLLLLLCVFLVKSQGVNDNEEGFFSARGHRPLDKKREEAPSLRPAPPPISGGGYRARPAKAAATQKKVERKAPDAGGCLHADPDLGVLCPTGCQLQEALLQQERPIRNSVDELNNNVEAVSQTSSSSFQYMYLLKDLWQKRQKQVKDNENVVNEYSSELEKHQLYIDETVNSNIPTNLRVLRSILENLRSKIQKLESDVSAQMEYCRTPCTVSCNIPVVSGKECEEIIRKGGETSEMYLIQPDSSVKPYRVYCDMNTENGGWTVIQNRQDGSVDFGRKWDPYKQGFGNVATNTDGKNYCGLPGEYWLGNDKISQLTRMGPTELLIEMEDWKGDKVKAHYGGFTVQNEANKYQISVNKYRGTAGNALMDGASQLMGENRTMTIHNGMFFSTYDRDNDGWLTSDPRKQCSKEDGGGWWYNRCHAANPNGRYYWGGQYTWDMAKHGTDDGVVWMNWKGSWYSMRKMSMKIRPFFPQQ
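Test system: human clot-derived fibrin DD(E) complex / Quantity: 2 µM final DD(E) protein / Incubation: 10 min plus 3 h, room temperature / Measured by: fluorescence polarization / Benchmarks: high control of 10 µM Aha-Tn7 peptide / Replicates: singlicate testing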
DDE Tn6 FP inh: inhibitors of Tn6 peptide binding to fibrin DD(E), primary screen, biochemical, fluorescence polarization, human fibrin, Tn6 probe | Fibrinogen beta chain (Homo sapiens), P02675 | Fibrin DD(E) TRITC-Tn6 fluorescence polarization displacement | inhibition, % at 8.3 µM | 370,000 compounds, 0.21% hits | AID 720509, 2013;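 active = inhibition above a per-campaign cutoff: mean of compounds within control limits plus 3 SD, cut at about 15% in these data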
HTRA1 inh: HTRA1 serine protease inhibitors, primary screen, biochemical, fluorescence polarization, HTS; Q92743; recombinant HTRA1, FP-rhodamine activity-based probe; inhibition, % at 5.96 µM; 340,000 compounds, 0.5% hits; AID 504803, 2011; in the data active = inhibition above about 36%
SIAE primary: human SIAE inhibitors, primary screen, biochemical, fluorescence polarization, FP-Rh probe, 1536-well HTS; inhibition, % at 9.66 µM; SIAE FP-Rh probe binding; AID 1053197, 2014; 370,000 compounds, 0.69% hits; Sialate O-acetylesterase (Homo sapiens), Q9HAT2;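 active = inhibition above a cutoff: mean of compounds within the control limits plus 3 SD of those, cut at about 17% in these data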
mABHD4 conf: ABHD4 inhibitors, retest, confirmation, biochemical, fluorescence polarization, mouse; 1,800 compounds, 55% hits; shares compounds with ABHD4 inh; inhibition, % at 8.92 µM; purified mABHD4, FP-Rh probe fluorescence polarization; AID 720658, 2013;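 active = mean inhibition across replicates above the hit cutoff set in the primary screen, cut at about 30% in these data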
SIAE confirm: human SIAE inhibitors, retest, confirmation, biochemical, fluorescence polarization, FP-Rh probe, triplicate; shares compounds with SIAE primary; SIAE FP-Rh activity-based probe; inhibition, % at 9.66 µM; 2,300 compounds, 13% hits; AID 1117263, 2014;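 active = mean inhibition of the replicates above the hit cutoff set in the primary screen, cut at about 17% in these data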;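 also: inhibitors lower polarization as more probe stays unbound to SIAE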
Of the large screens only hits and unclear results are named; the others gave an inactive call (follow-up assays come after a bar, where shown).

O=C(c1cccc([N+](=O)[O-])c1)c1ccccn1	none
Cc1cccc(NNC(=O)C(=O)NNc2cccc(C)c2)c1	none (no result: HTRA1 inh)
Cc1cccc(N2C(=O)CN(Cc3sccc3C)C2=S)c1	none
O=[N+]([O-])c1cccc(/C=N/Nc2nc(NCc3ccccc3)nc(N3CCOCC3)n2)c1	ABHD4 inh 46.7 | mABHD4 conf inactive
Cc1ccccc1NC(=O)Cc1nc(COC(=O)c2cc([N+](=O)[O-])ccc2N)cs1	ABHD4 inh 62.3 | mABHD4 conf 125.8
O=c1oc2c(-c3ccc([N+](=O)[O-])cc3)cc(O)cc2s1	ABHD4 inh 61.3 | mABHD4 conf inactive
CCc1nnc(NC(=O)CSc2ncnc3scc(-c4ccc(C)cc4)c23)s1	none
O=C1c2ccccc2C2=Nc3ccccc3SC(c3ccc(Cl)cc3)C12 (stereo not drawn)	none
COc1cc2cc(C)nc(Cc3cccc4ccccc34)c2cc1OC	ABHD4 inh 32.5 | mABHD4 conf 40.5
CC(C)(C)c1ccc(S(=O)(=O)NC(=O)C2(C)CCN2C(=O)Cc2ccc(-c3ccccc3)cc2)cc1 (stereo not drawn)	ABHD4 inh 44.6 (no result: HTRA1 inh) | mABHD4 conf inactive
COc1ccccc1C1Nc2cccc3cccc(c23)N1	ABHD4 inh 54.5 | mABHD4 conf 52.5
COc1ccc(-c2oc3c(c2C#CC2(O)CCCCC2)C(OC(C)=O)CCC3)cc1 (stereo not drawn)	none (no result: HTRA1 inh)
O=C(Nc1ccccc1Cl)NN1CCCCCC1	ABHD4 inh 47.9 | mABHD4 conf 51.8
Nc1[nH]c(C(=O)c2ccccc2)c(-c2ccc(Cl)c(Cl)c2)c1C(=O)NCCc1c[nH]c2ccccc12	ABHD4 inh 32.6 (no result: HTRA1 inh) | mABHD4 conf inactive
CC(C)(C)c1cc[n+](-c2[nH]c(=O)sc2/C=N/N=C(\[O-])c2cccnc2)cc1	none
O=P(Nc1ccccc1)(Nc1ccccc1)c1ccccc1	none
CC(C)=C1C(=O)NN(c2ccc(F)c(Cl)c2)C1=O	ABHD4 inh 31.9 | mABHD4 conf inactive
O=C(O)c1ccccc1NS(=O)(=O)c1ccc(NN=Cc2ccccc2F)c([N+](=O)[O-])c1	none
C=CCN1C(=O)[C@@H](CC(=O)N2CCSCC2)[C@]2(C(=O)OC)CCCCC=C12	none (no result: TCR CD3 inh, HTRA1 inh)
Cc1ccccc1NC(=O)CCS(=O)(=O)c1ccccc1	none (no result: TCR CD3 inh, HTRA1 inh)
O=C(O)c1ccc(N/N=C/c2c[nH]c3ccccc23)cc1	none
Nc1[nH]c(C(=O)c2ccc(Br)cc2)c(-c2ccc3ccccc3c2)c1C(=O)NCCc1c[nH]c2ccccc12	ABHD4 inh 30.2 (no result: HTRA1 inh) | mABHD4 conf 34.7
Cc1occc1C(=O)N/N=C/c1c(O)ccc2ccccc12	none
Cc1ccc(-n2nc3cc(C)c(N)cc3n2)cc1	none
CNC(=O)c1ccc(-c2sc3nc(N4CCOCC4)c4c(c3c2N)CCCC4)o1	ABHD4 inh 31.9, SIAE primary 21.9 | mABHD4 conf inactive | SIAE confirm inactive
Clc1ccc(/C=N/c2c(-c3ccco3)nc3ccccn23)cc1	ABHD4 inh 40.9 | mABHD4 conf inactive
Oc1cccc(Nc2nc(O)c(/C=C3\C=Nc4ccccc43)s2)c1	none
Cc1ccc(C(=O)NC2CCCc3c2cnn3-c2ccc(F)cc2F)cn1 (stereo not drawn)	none

Compound activity (PubChem)
